According to ChEMBL document CHEMBL4043092, “Neuroprotective and Antineuroinflammatory Effects of Hydroxyl-Functionalized Stilbenes and 2-Arylbenzo[b]furans” (J Med Chem, 2017):

Key:
Cortical neurone [1] = test: Neuroprotective activity against fibril amyloid beta (25 to 35)-induced cell death in Sprague-Dawley rat 5 day old neonatal primary cortical neurons assessed as cell death at maximum non toxic concentration pretreated for 2 hrs followed by 10 uM fibril amyloid beta (25 to 35) addition measured after 48 hrs by MTT assay (reference value: 39.20 +/- 0.88%); type: functional
Summary of the method: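 Rat cortical neurons from pups, papain-dissociated, cytosine arabinoside (5 μM, 1 day) to remove non-neuronal cells, used at DIV5. Vehicle 0.1% DMSO or compound pretreatment before fAβ25–35 (aged 1 week at 37 °C). Viability by MTT reduction: 0.5 mg/mL for 1 h, formazan dissolved in DMSO, OD600. Mean ± SD of three independent experiments.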

Cortical neurone [2] = test: Neuroprotective activity against glutamate-induced cell death in Sprague-Dawley rat 10 days old neonatal primary cortical neurons assessed as cell death at maximum non toxic concentration pretreated for 2 hrs followed by 30 uM glutamate addition measured after 24 hrs by MTT assay (reference value: 41.22 +/- 3.40%); type: functional
[3] = Anti-inflammatory activity in Sprague-Dawley rat primary mixed glial cells assessed as inhibition of LPS-induced NO production at 50 uM pretreated for 2 hrs followed by LPS addition measured after 48 hrs by Griess assay (reference value: 100%); type: functional, Primary glial cell; parameters: scale not given: the % may be the effect or the level left
Cortical neurone [4] = test: Neuroprotective activity against fibril amyloid beta (25 to 35)-induced cell death in Sprague-Dawley rat 5 days old neonatal primary cortical neurons assessed as increase in cell viability pretreated for 2 hrs followed by 10 uM fibril amyloid beta (25 to 35) addition measured after 48 hrs by MTT assay; type: functional, cell-based
Summary of the method: (§1)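 Cortical neurons pretreated 2 h with vehicle (0.1% DMSO) or compound at maximum nontoxic concentration. Then exposed at DIV5 to fibrillar Aβ25–35 (10 μM, 48 h) or at DIV10 to glutamate (30 μM, 24 h). MTT 0.5 mg/mL for 1 h, formazan dissolved in DMSO, OD read at 600 nm. Mean ± SD of three independent experiments.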

Cortical neurone [5] = test: Neuroprotective activity against glutamate-induced cell death in Sprague-Dawley rat 10 days old neonatal primary cortical neurons assessed as increase in cell viability pretreated for 2 hrs followed by 30 uM glutamate addition measured after 24 hrs by MTT assay; type: functional, cell-based; summary of the method: as §1
[6] = Anti-inflammatory activity in Sprague-Dawley rat primary mixed glial cells assessed as inhibition of LPS-induced NO production pretreated for 2 hrs followed by LPS addition measured after 48 hrs by Griess assay; type: functional, cell-based; conditions: Glial cell
Summary of the method: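 Mixed cortical glia kept 3 days in DMEM/F12 with 10% FBS, medium changed, 4 more days, then 9 days in Neurobasal/B27 (16 days total). Cultures activated 2 days after medium refresh with 100 ng/mL LPS for 48 h, with compound at maximum nontoxic concentration. Medium nitrite read by Griess reagent at 540 nm against NaNO2 standard. Mean ± SD, three independent experiments.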

[7] = Antioxidant activity assessed as ABTS radical cation scavenging activity by measuring trolox equivalents by spectrophotometric analysis; type: functional

Compound | Activity (Cortical neurone [1]) [%] | Activity (Cortical neurone [2]) [%] | Activity [3] [%] | EC50 (Cortical neurone [4]) [µM] | EC50 (Cortical neurone [5]) [µM] | EC50 [6] [µM] | Activity [7] [mMequiv]
COc1cc(/C=C/c2ccc3c(c2)OCO3)cc(OC)c1OC | 45.46 | 36.43 | 83.73 |  |  |  | 
CCOC(=O)/C=C/c1cc(O)c(O)cc1-c1cc2cccc(O)c2o1 | 31.58 | 43.5 | 38.13 | > 50 | > 50 | 82.5 | 0.2
COc1cc(Br)cc(/C=C/c2ccc3c(c2)OCO3)c1O | 45.74 | 45.69 | 48.79 | > 10 | > 20 | 84.8 | 
COc1ccc(/C=C/c2cc(Br)cc(OC)c2O)cc1OC | 41.5 | 42.09 | 88.34 |  |  |  | 
CCOC(=O)/C=C/c1cccc(/C=C/c2cc(OC)c(OC)c(OC)c2)c1 | 35.98 | 43.29 | 75.6 |  |  |  | 
CCOC(=O)/C=C/c1cc(OC)c(OC)cc1/C=C/c1cccc(OC)c1O | 41.24 | 42.73 | 89.35 |  |  |  | 
CCOC(=O)/C=C/c1ccc(/C=C/c2cc(OC)c(OC)c(OC)c2)cc1 | 44.43 | 44.56 | 91.44 |  |  |  | 
Oc1cc(-c2cc3cc(Br)cc(O)c3o2)cc(O)c1O | 45.8 | 43.67 | 106.67 |  |  |  | 
CCOC(=O)/C=C/c1ccc(OC)c(O)c1/C=C/c1ccc2c(c1)OCO2 | 38.17 | 49.21 | 70.98 | > 50 | > 50 | 67 | 
COc1cccc(/C=C/c2ccc3c(c2)OCO3)c1O | 46.98 | 38.42 | 101 |  |  |  | 
COc1ccc(/C=C/c2cc(C=O)cc(OC)c2O)cc1OC | 48.16 | 37.02 | 27.99 | > 50 | > 50 | 43 | 
Oc1ccc(-c2cc3cc(Br)cc(O)c3o2)cc1 | 30.1 | 33.02 | 101.84 |  |  |  | 
CCOC(=O)/C=C/c1cc2c(cc1/C=C/c1ccc(OC)cc1)OCO2 | 41.62 | 37.28 | 74.88 |  |  |  | 
CCOC(=O)/C=C/c1cccc(/C=C/c2cc(O)c(O)c(O)c2)c1 | 41.19 | 42.05 | 26.02 | > 50 | > 50 | 48.9 | 
COc1cc(Br)c(/C=C/c2cc(Br)cc(OC)c2O)cc1OC | 38.78 | 41.17 | 94.57 |  |  |  | 
CCOC(=O)/C=C/c1cc2c(cc1/C=C/c1cccc(OC)c1O)OCO2 | 41.57 | 41.64 | 75.33 |  |  |  | 

Compound | Activity (Cortical neurone [1]) [%] | Activity (Cortical neurone [2]) [%] | Activity [3] [%] | EC50 (Cortical neurone [4]) [µM] | EC50 (Cortical neurone [5]) [µM] | EC50 [6] [µM] | Activity [7] [mMequiv]
Oc1cc(-c2cc3ccccc3o2)c(Br)c(O)c1O | 42.34 | 41.89 | 24.92 | > 20 | > 20 | 39.2 | 0.97
COc1ccc(/C=C/c2ccc3c(c2)OCO3)cc1O | 43.51 | 30.94 | 81.35 |  |  |  | 
COC(=O)/C=C/c1ccc(O)c2c1C=Cc1cc(O)c(O)cc1O2 | 40.12 | 20.38 | 99.63 |  | > 50 |  | 1.48
CCOC(=O)/C=C/c1cc(OC)c(OC)cc1/C=C/c1cc(OC)c(OC)c(OC)c1 | 41.59 | 39.47 | 123.48 |  |  |  | 
COc1cc(/C=C/c2ccccc2O)c(Br)c(OC)c1OC | 37.67 | 47.1 | 105.48 |  |  |  | 
COc1cccc(/C=C/c2ccc3c(c2)OCO3)c1OC | 38.18 | 44.02 | 95.92 |  |  |  | 
COc1cc(Br)c(/C=C/c2cccc(OC)c2O)cc1OC | 39.67 | 42.89 | 102.71 |  |  |  | 
CCOC(=O)/C=C/c1cc2c(cc1/C=C/c1cc(OC)c(OC)c(OC)c1)OCO2 | 41.76 | 43.95 | 127.76 |  |  |  | 
O=C(O)/C=C/c1ccc(O)c2c1C=Cc1cc(O)c(O)cc1O2 [TOURNEFOLIC ACID B] | 24.66 | 42.43 | 98.77 | 35.7 |  |  | 1.27
CCOC(=O)/C=C/c1c(/C=C/c2ccc(OC)cc2)cc(OC)c(OC)c1OC | 36.93 | 41.07 | 59.11 |  |  |  | 
CCOC(=O)/C=C/c1cc(OC)c(OC)cc1/C=C/c1ccccc1O | 36.56 | 43.3 | 73.27 |  |  |  | 
CCOC(=O)/C=C/c1cc(/C=C/c2ccc3c(c2)OCO3)c(O)c(OC)c1 | 39.08 | 41.26 | 139.87 |  |  |  | 
COc1ccc(Br)c2cc(-c3ccc4c(c3)OCO4)oc12 | 43.98 | 46.84 | 202.71 |  |  |  | 
CCOC(=O)/C=C/c1ccc(OC)c(O)c1/C=C/c1ccc(OC)c(OC)c1 | 38.07 | 44.3 | 106.26 |  |  |  | 
CCOC(=O)/C=C/c1ccc(OC)c(O)c1/C=C/c1cc(OC)c(OC)c(OC)c1 | 42.53 | 43.06 | 114.19 |  |  |  | 
